According to ChEMBL document CHEMBL1649351, “Synthesis, in vitro antimicrobial and in vivo antitumor evaluation of novel pyrimidoquinolines and its nucleoside derivatives” (Eur J Med Chem, 2011):

How the values were obtained:
Bacillus subtilis = test: Antibacterial activity against Bacillus subtilis at 50 mg/disk after 24 to 28 hrs by agar disk diffusion method; type: functional
Lactococcus lactis = test: Antibacterial activity against Streptococcus lactis at 50 mg/disk after 24 to 28 hrs by agar disk diffusion method; type: functional
Escherichia coli = test: Antibacterial activity against Escherichia coli at 50 mg/disk after 24 to 28 hrs by agar disk diffusion method; type: functional
Pseudomonas aeruginosa = test: Antibacterial activity against Pseudomonas aeruginosa at 50 mg/disk after 24 to 28 hrs by agar disk diffusion method; type: functional
Candida albicans = test: Antifungal activity against Candida albicans at 50 mg/disk after 5 days by agar disk diffusion method; type: functional
Nakaseomyces glabratus = test: Antifungal activity against Candida glabrata at 50 mg/disk after 5 days by agar disk diffusion method; type: functional
HepG2 [1] = test: Antitumor activity against human HepG2 cells xenografted in Swiss albino mouse assessed as increase of mouse survival at 10 ug/kg, ip for 10 days (reference value: 22 +/- 1.90 day); type: functional
HepG2 [2] = test: Antitumor activity against human HepG2 cells xenografted in Swiss albino mouse assessed as increase mouse life span at 10 ug/kg, ip for 10 days relative to control; type: functional
HeLa [3] = test: Antitumor activity against human HeLa cells xenografted in Swiss albino mouse assessed as increase of mouse survival at 10 ug/kg, ip for 10 days (reference value: 22 +/- 1.90 day); type: functional
HeLa [4] = test: Antitumor activity against human HeLa cells xenografted in Swiss albino mouse assessed as increase mouse life span at 10 ug/kg, ip for 10 days relative to control; type: functional
Mus musculus [5] = test: Acute toxicity in human HepG2 cells xenografted ip dosed Swiss albino mouse assessed as mortality measured up to 2 weeks; type: organism-based; conditions: in vivo, 336 h
Outline: (§1)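 Adult Swiss albino mice were fasted 12 h and randomised into groups of 10. Each group got one i.p. dose from a graded series, given at 1 ml/kg body weight; controls got vehicle alone. Food and water were returned right after dosing. Mortality was followed for up to two weeks, and LD50 was taken as the dose giving 50% mortality.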

Mus musculus [6] = test: Acute toxicity in human HeLa cells xenografted ip dosed Swiss albino mouse assessed as mortality measured up to 2 weeks; type: organism-based; conditions: in vivo, 336 h; outline: as §1

| Molecule | diameter of the inhibition zone (DIZ) (Bacillus subtilis) [mm] | diameter of the inhibition zone (DIZ) (Lactococcus lactis) [mm] | diameter of the inhibition zone (DIZ) (Escherichia coli) [mm] | diameter of the inhibition zone (DIZ) (Pseudomonas aeruginosa) [mm] | diameter of the inhibition zone (DIZ) (Candida albicans) [mm] | diameter of the inhibition zone (DIZ) (Nakaseomyces glabratus) [mm] | Survival (HepG2 [1]) [days] | Activity (HepG2 [2]) [%] | Survival (HeLa [3]) [days] | Activity (HeLa [4]) [%] | LD50 (Mus musculus [5]) [mg/kg] | LD50 (Mus musculus [6]) [mg/kg] | inhibition zone (IZ) (Nakaseomyces glabratus) [mm] |
| --- | --- | --- | --- | --- | --- | --- | --- | --- | --- | --- | --- | --- | --- |
| CSc1nc2c(c(=O)[nH]1)C(c1ccc([N+](=O)[O-])cc1)C1=C(CC(C)(C)CC1=O)N2[C@@H]1O[C@H](CO)[C@@H](O)[C@H](O)[C@H]1O (stereo partly specified) | 21 | 19 | 23 | 23 | 8 | 9 | 38 | 60 | 36 | 61 | 0.115 | 0.119 |  |
| CC1(C)CC(=O)C2=C(C1)Nc1nc3[nH]nnn3c(=O)c1C2c1ccc([N+](=O)[O-])cc1 (stereo unspecified) | 23 | 18 | 20 | 19 | 12 | 10 |  |  |  |  |  |  |  |
| CSc1nc2c(c(=O)[nH]1)C(c1ccc([N+](=O)[O-])cc1)C1=C(CC(C)(C)CC1=O)N2 (stereo unspecified) | 13 | 14 | 13 | 14 | 7 | 8 |  |  |  |  |  |  |  |
| COc1ccc(/C=N\Nc2nc3c(c(=O)[nH]2)C(c2ccc([N+](=O)[O-])cc2)C2=C(CC(C)(C)CC2=O)N3)cc1 (stereo unspecified) | 15 | 16 | 17 | 16 | 7 | 8 |  |  |  |  |  |  |  |
| CSc1nc2c(c(=O)[nH]1)C(c1ccc([N+](=O)[O-])cc1)C1=C(CC(C)(C)CC1=O)N2[C@@H]1O[C@H](COC(C)=O)[C@@H](OC(C)=O)[C@H](OC(C)=O)[C@H]1OC(C)=O (stereo partly specified) | 20 | 20 | 23 | 22 | 8 | 8 | 36 | 66 | 37 | 61 | 0.109 | 0.111 |  |
| CC1(C)CC(=O)C2=C(C1)Nc1nc(NN)[nH]c(=O)c1C2c1ccc([N+](=O)[O-])cc1 (stereo unspecified) | 15 | 15 | 15 | 15 | 9 | 8 | 28 | 31 | 29 | 38 | 0.089 | 0.1 |  |
| CSc1nc2c(c(=O)[nH]1)C(c1ccc([N+](=O)[O-])cc1)C1=C(CC(C)(C)CC1=O)N2[C@@H]1OC[C@@H](O)[C@@H](O)[C@@H]1O (stereo partly specified) | 20 | 18 | 24 | 23 | 7 | 8 | 37 | 60 | 38 | 66 | 0.11 | 0.116 |  |
| CSc1nc2c(c(=O)[nH]1)C(c1ccc([N+](=O)[O-])cc1)C1=C(CC(C)(C)CC1=O)N2[C@@H]1O[C@H](CO)[C@H](O)[C@H](O)[C@H]1O (stereo partly specified) | 21 | 20 | 22 | 22 | 8 | 7 |  |  |  |  |  |  |  |
| CSc1nc2c(c(=O)n1C)C(c1ccc([N+](=O)[O-])cc1)C1=C(CC(C)(C)CC1=O)N2 (stereo unspecified) | 15 | 13 | 15 | 14 | 8 | 6 | 34 | 50 | 28 | 48 | 0.098 | 0.111 |  |
| CC1(C)CC(=O)C2=C(C1)Nc1nc3[nH]ncn3c(=O)c1C2c1ccc([N+](=O)[O-])cc1 (stereo unspecified) | 20 | 20 | 19 | 18 | 9 | 9 | 31 | 55 | 30 | 51 | 0.1 | 0.098 |  |
| CSc1nc2c(c(=O)[nH]1)C(c1ccc([N+](=O)[O-])cc1)C1=C(CC(C)(C)CC1=O)N2[C@@H]1O[C@H](COC(C)=O)[C@@H](OC(C)=O)[C@@H]1OC(C)=O (stereo partly specified) | 19 | 20 | 21 | 23 | 8 | 9 |  |  |  |  |  |  |  |
| CC1(C)CC(=O)C2=C(C1)Nc1nc3n(N)c(-c4ccccc4)cn3c(=O)c1C2c1ccc([N+](=O)[O-])cc1 (stereo unspecified) | 20 | 20 | 23 | 23 | 8 | 6 |  |  |  |  |  |  |  |
| CSc1nc2c(c(=O)[nH]1)C(c1ccc([N+](=O)[O-])cc1)C1=C(CC(C)(C)CC1=O)N2[C@@H]1O[C@H](COC(C)=O)[C@H](OC(C)=O)[C@H](OC(C)=O)[C@H]1OC(C)=O (stereo partly specified) | 20 | 19 | 25 | 23 | 7 | 8 |  |  |  |  |  |  |  |
| Cc1n[nH]c2nc3c(c(=O)n12)C(c1ccc([N+](=O)[O-])cc1)C1=C(CC(C)(C)CC1=O)N3 (stereo unspecified) | 18 | 21 | 18 | 22 | 11 | 11 |  |  |  |  |  |  |  |
| CCn1cc(C(=O)O)c(=O)c2ccc(C)nc21 [NALIDIXIC ACID] | 25 | 25 | 25 | 25 |  |  |  |  |  |  |  |  |  |
| CC1(C)CC(=O)C2=C(C1)Nc1nc(N/N=C\c3ccccc3)[nH]c(=O)c1C2c1ccc([N+](=O)[O-])cc1 (stereo unspecified) | 17 | 18 | 17 | 16 | 7 | 6 |  |  |  |  |  |  |  |
| NYSTATIN |  |  |  |  |  |  |  |  |  |  |  |  | 20 |
